Measured values reported in ChEMBL document CHEMBL4732114, “Design and structural optimization of novel 2H-benzo[h]chromene derivatives that target AcrB and reverse bacterial multidrug resistance” (Eur J Med Chem, 2021).
In brackets after ≈: the same amount, converted by molar mass. Activity calls are given as the source filed them. The rule behind the calls is not given here.

Columns and labels:
Escherichia coli = assay: Antibacterial activity against multidrug-resistant Escherichia coli BW25113 harboring AcrB deletion mutant by two-fold broth dilution method; format: functional
Procedure, shortened: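 Two-fold broth dilution MIC against an isogenic BW25113 strain with AcrB deleted, run alongside the AcrB-expressing parent. The test was done to define sub-inhibitory levels for later checkerboard work.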

[1] = Toxicity in multidrug-resistant Escherichia coli BW25113 assessed as growth inhibition by two-fold broth dilution method
[2] = Toxicity in multidrug-resistant Escherichia coli BW25113 harboring AcrB deletion mutant assessed as growth inhibition by two-fold broth dilution method
[3] = target: T1, Multidrug efflux pump subunit AcrB (Escherichia coli (strain K12)) (UniProt P31224); assay: Inhibition of AcrB in multidrug-resistant Escherichia coli BW25113 assessed as potentiation of levofloxacin-induced antibacterial activity by measuring levofloxacin MIC at 32 ug/ml by checkerboard titration method (reference value: 0.06 ug/ml); settings: dose 32.0 µg/ml
T1 sequence (whole entry): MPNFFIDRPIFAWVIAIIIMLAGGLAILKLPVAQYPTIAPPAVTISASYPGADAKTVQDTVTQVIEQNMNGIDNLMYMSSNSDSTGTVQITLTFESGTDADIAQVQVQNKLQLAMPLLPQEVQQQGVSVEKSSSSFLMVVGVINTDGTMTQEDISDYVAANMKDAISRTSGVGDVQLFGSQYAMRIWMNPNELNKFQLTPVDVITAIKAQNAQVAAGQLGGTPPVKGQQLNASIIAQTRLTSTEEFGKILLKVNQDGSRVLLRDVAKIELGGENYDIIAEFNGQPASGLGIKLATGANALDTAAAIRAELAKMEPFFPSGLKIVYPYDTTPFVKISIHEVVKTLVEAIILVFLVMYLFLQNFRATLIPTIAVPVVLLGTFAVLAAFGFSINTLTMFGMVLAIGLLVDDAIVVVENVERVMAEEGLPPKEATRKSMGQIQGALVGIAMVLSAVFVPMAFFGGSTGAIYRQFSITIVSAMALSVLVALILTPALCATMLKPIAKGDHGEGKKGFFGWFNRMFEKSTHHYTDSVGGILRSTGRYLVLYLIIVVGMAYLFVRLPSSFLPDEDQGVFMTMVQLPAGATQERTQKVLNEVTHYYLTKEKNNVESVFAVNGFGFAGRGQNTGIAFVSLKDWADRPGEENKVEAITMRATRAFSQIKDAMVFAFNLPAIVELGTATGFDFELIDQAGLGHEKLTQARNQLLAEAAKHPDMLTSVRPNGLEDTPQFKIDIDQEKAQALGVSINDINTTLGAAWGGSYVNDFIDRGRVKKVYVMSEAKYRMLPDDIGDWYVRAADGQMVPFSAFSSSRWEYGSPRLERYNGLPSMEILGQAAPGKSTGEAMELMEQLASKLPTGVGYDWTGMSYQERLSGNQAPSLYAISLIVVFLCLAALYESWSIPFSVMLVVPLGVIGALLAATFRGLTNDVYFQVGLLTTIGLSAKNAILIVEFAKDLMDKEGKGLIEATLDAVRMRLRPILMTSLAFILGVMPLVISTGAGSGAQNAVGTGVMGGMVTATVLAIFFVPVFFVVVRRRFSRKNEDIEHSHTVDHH

Cell membrane [4] = assay: Induction of inner membrane permeabilization in wild type Escherichia coli BW25113 assessed as perturbation of proton motive force at 32 ug/ml measured after 10 mins in presence of CCCP and glucose by Di0C2(3) probe based fluorescence assay; settings: escherichia coli bw25113, 10 min, dose 32 µg/ml
Procedure, shortened: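 Cell suspensions were left untreated or exposed to 8-128 µg/mL compound for 10 min. DiOC₂(3) was then added and fluorescence followed to a plateau. Cells were re-energized with 0.5% glucose, and the rise in fluorescence was read as membrane-potential build-up. CCCP was added last to dissipate the potential.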

[5] = target: T1, Multidrug efflux pump subunit AcrB (Escherichia coli (strain K12)); settings: Escherichia coli BW25113; dose 8.0 µg/ml
[6] = target: T1, Multidrug efflux pump subunit AcrB (Escherichia coli (strain K12)); settings: Escherichia coli BW25113; dose 128.0 µg/ml
[7] = target: T1, Multidrug efflux pump subunit AcrB (Escherichia coli (strain K12)); assay: Inhibition of AcrB in Escherichia coli BW25113 assessed as reduction in glucose-induced nile red efflux at 50 uM preincubated for 15 mins followed by nile red addition and incubated for 3 hrs in shaker in presence of CCCP by fluorimetric analysis; settings: time 3.25 hrs
Procedure, shortened: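 Wild-type and AcrB-deleted cells were preloaded with Nile Red, with or without compound. Fluorescence was recorded, and efflux was triggered at 100 s with 0.2% glucose. Traces were compared with the deletion-strain level. Triplicate experiments used different cell batches.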

[8] = target: T1, Multidrug efflux pump subunit AcrB (Escherichia coli (strain K12)); assay: Inhibition of AcrB in multidrug-resistant Escherichia coli BW25113 assessed as potentiation of chloramphenicol-induced antibacterial activity by measuring chloramphenicol MIC at 16 ug/ml by checkerboard titration method (reference value: 8 ug/ml); settings: dose 16.0 µg/ml
[9] = target: T1, Multidrug efflux pump subunit AcrB (Escherichia coli (strain K12)); assay: Inhibition of AcrB in multidrug-resistant Escherichia coli BW25113 assessed as potentiation of levofloxacin-induced antibacterial activity by measuring levofloxacin MIC at 16 ug/ml by checkerboard titration method (reference value: 0.06 ug/ml); settings: dose 16.0 µg/ml
[10] = target: T1, Multidrug efflux pump subunit AcrB (Escherichia coli (strain K12)); settings: Escherichia coli BW25113; dose 16.0 µg/ml
[11] = target: T1, Multidrug efflux pump subunit AcrB (Escherichia coli (strain K12)); settings: Escherichia coli BW25113; dose 64.0 µg/ml
[12] = target: T1, Multidrug efflux pump subunit AcrB (Escherichia coli (strain K12)); assay: Inhibition of AcrB in multidrug-resistant Escherichia coli BW25113 assessed as potentiation of chloramphenicol-induced antibacterial activity by measuring chloramphenicol MIC at 32 ug/ml by checkerboard titration method (reference value: 8 ug/ml); settings: dose 32.0 µg/ml
[13] = target: T1, Multidrug efflux pump subunit AcrB (Escherichia coli (strain K12)); assay: Inhibition of AcrB in multidrug-resistant Escherichia coli BW25113 assessed as potentiation of chloramphenicol-induced antibacterial activity by measuring chloramphenicol MIC at 8 ug/ml by checkerboard titration method (reference value: 8 ug/ml); settings: dose 8.0 µg/ml
[14] = target: T1, Multidrug efflux pump subunit AcrB (Escherichia coli (strain K12)); assay: Inhibition of AcrB in multidrug-resistant Escherichia coli BW25113 assessed as potentiation of tetraphenylphosphonium-induced antibacterial activity by measuring tetraphenylphosphonium MIC at 32 ug/ml by checkerboard titration method (reference value: 1024 ug/ml); settings: dose 32.0 µg/ml
[15] = target: T1, Multidrug efflux pump subunit AcrB (Escherichia coli (strain K12)); assay: Inhibition of AcrB in multidrug-resistant Escherichia coli BW25113 assessed as potentiation of erythromycin-induced antibacterial activity by measuring erythromycin MIC at 32 ug/ml by checkerboard titration method (reference value: 64 ug/ml); settings: dose 32.0 µg/ml
[16] = target: T1, Multidrug efflux pump subunit AcrB (Escherichia coli (strain K12)); assay: Inhibition of AcrB in multidrug-resistant Escherichia coli BW25113 assessed as potentiation of tetraphenylphosphonium-induced antibacterial activity by measuring tetraphenylphosphonium MIC at 8 ug/ml by checkerboard titration method (reference value: 1024 ug/ml); settings: dose 8.0 µg/ml
Cell membrane [17] = assay: Induction of outer membrane permeabilization in wild type Escherichia coli BW25113 assessed as increase in nitrocefin hydrolysis at 128 ug/ml in presence of CCCP by spectroscopic analysis; settings: dose 128 µg/ml
Procedure, shortened: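 Intact E. coli were treated with 10 μM CCCP to block nitrocefin efflux, then given compound, nothing, or polymyxin B as permeabilizer control. Nitrocefin was added, and hydrolysis by periplasmic β-lactamase was followed as the rise in absorbance at 490 nm. Duplicate experiments were run on different days.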

[18] = target: T1, Multidrug efflux pump subunit AcrB (Escherichia coli (strain K12)); assay: Inhibition of AcrB in multidrug-resistant Escherichia coli BW25113 assessed as potentiation of erythromycin-induced antibacterial activity by measuring erythromycin MIC at 16 ug/ml by checkerboard titration method (reference value: 64 ug/ml); settings: dose 16.0 µg/ml
[19] = target: T1, Multidrug efflux pump subunit AcrB (Escherichia coli (strain K12)); assay: Inhibition of AcrB in multidrug-resistant Escherichia coli BW25113 assessed as potentiation of erythromycin-induced antibacterial activity by measuring erythromycin MIC at 8 ug/ml by checkerboard titration method (reference value: 64 ug/ml); settings: dose 8.0 µg/ml
[20] = target: T1, Multidrug efflux pump subunit AcrB (Escherichia coli (strain K12)); assay: Inhibition of AcrB in multidrug-resistant Escherichia coli BW25113 assessed as potentiation of tetraphenylphosphonium-induced antibacterial activity by measuring tetraphenylphosphonium MIC at 16 ug/ml by checkerboard titration method (reference value: 1024 ug/ml); settings: dose 16.0 µg/ml
[21] = target: T1, Multidrug efflux pump subunit AcrB (Escherichia coli (strain K12)); assay: Inhibition of AcrB in multidrug-resistant Escherichia coli BW25113 assessed as potentiation of levofloxacin-induced antibacterial activity by measuring levofloxacin MIC at 8 ug/ml by checkerboard titration method (reference value: 0.06 ug/ml); settings: dose 8.0 µg/ml
[22] = target: T1, Multidrug efflux pump subunit AcrB (Escherichia coli (strain K12)); settings: Escherichia coli BW25113; dose 32.0 µg/ml

## O=C(N[C@H](CO)[C@H](O)c1ccc([N+](=O)[O-])cc1)C(Cl)Cl [CHLORAMPHENICOL]
Escherichia coli
  MIC: 2 µg/mL (≈ 6.19 µM)

## CO[C@H]1/C=C/O[C@@]2(C)Oc3c(C)c(O)c4c(O)c(c(/C=N/N5CCN(C)CC5)c(O)c4c3C2=O)NC(=O)/C(C)=C\C=C\[C@H](C)[C@H](O)[C@@H](C)[C@@H](O)[C@@H](C)[C@H](OC(C)=O)[C@@H]1C [RIFAMPIN]
Escherichia coli
  MIC: 16 µg/mL (≈ 19.4 µM)

## CC1CN(C(=O)c2cc3c(OCc4ccc([N+](=O)[O-])cc4)cccc3c3c2CCC(C)(C)O3)CC(C)O1 (stereo unspecified)
[1]
  MIC: > 512 µg/mL
[2]
  MIC: > 128 µg/mL

## CC1(C)CCc2c(-c3nnco3)cc3c(OCc4ccc(F)cc4)cccc3c2O1
[3]
  MIC: 0.06 µg/mL
Cell membrane [4]
  Activity: Not Active
[5]
  MIC: 16 µg/mL (≈ 39.6 µM)
[6]
  MIC: 16 µg/mL (≈ 39.6 µM)
[7]
  inhibition: Active
[8]
  MIC: 8 µg/mL
[9]
  MIC: 0.06 µg/mL
[10]
  MIC: 16 µg/mL (≈ 39.6 µM)
[1]
  MIC: 64 µg/mL (≈ 158 µM)
[11]
  MIC: 16 µg/mL (≈ 39.6 µM)
[12]
  MIC: 8 µg/mL
[13]
  MIC: 8 µg/mL
[14]
  MIC: 512 µg/mL
[15]
  MIC: 32 µg/mL
[16]
  MIC: 1020 µg/mL
Cell membrane [17]
  Activity: Not Active
[18]
  MIC: 64 µg/mL
[19]
  MIC: 64 µg/mL
[20]
  MIC: 512 µg/mL
[21]
  MIC: 0.06 µg/mL
[2]
  MIC: 64 µg/mL (≈ 158 µM)
[22]
  MIC: 16 µg/mL (≈ 39.6 µM)
